These results are taken from ChEMBL document CHEMBL4609997, “Synthesis and biological activities of amino acids functionalized α-GalCer analogues” (Bioorg Med Chem, 2020).

For series [1], the system named is Mus musculus. The series can be described thus: Immunostimulatory activity in C57BL/6 mouse assessed as IFN-gamma level in serum at 100 ug/kg, ip measured after 24 hrs by ELISA. It is filed as functional. A digest of the protocol:
(§1)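 Female C57BL/6 mice, 7-8 weeks, 25-28 g, SPF housing. Glycolipid 1 mg/mL DMSO stock diluted in PBS, given ip at 100 µg/kg. Serum taken at several time points after injection and IFN-γ and IL-4 measured by ELISA; 3 mice per group, each serum tested individually.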
In general terms: ELISA stands for enzyme-linked immunosorbent assay.

Series [2] concerns the target T1, Antigen-presenting glycoprotein CD1d (Mus musculus) (UniProt P11609+P11610). The series can be described thus: Binding affinity to CD1d in C57BL/6 mouse splenocytes assessed as iNKT cell stimulating activity by measuring induction of Th2-cytokine, IL-4 production incubated for 48 hrs by ELISA. It is filed as cell-based. A digest of the protocol:
(§2)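 Spleens from female C57BL/6 mice passed through a 100 µM strainer, RBC-lysed (ammonium chloride/KHCO3/EDTA buffer, pH 7.2, 5 min, 4 °C), PBS-washed. Splenocytes at 1×10^5/well in RPMI 1640 with 10% FBS and 1% penicillin-streptomycin, exposed to glycolipid at three concentrations (0.01-1 µM) for 48 h at 37 °C. IFN-γ and IL-4 in supernatant measured by ELISA (pg/mL); α-GalCer positive control.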

Series [3] has as its system Mus musculus. The series can be described thus: Immunostimulatory activity in C57BL/6 mouse assessed as increase in IL-4 level in serum at 100 ug/kg, ip measured after 6 hrs by ELISA. Type of series: functional, organism-based. A digest of the protocol: as §1
In series [4] the target is T1, Antigen-presenting glycoprotein CD1d (Mus musculus). The series can be described thus: Binding affinity to CD1d in C57BL/6 mouse splenocytes assessed as iNKT-cell stimulating activity by measuring IFN-gamma/IL-4 ratio at 0.01 uM incubated for 48 hrs by ELISA. To be noted: in the assay text read “IFN-gamma/IL-4 ratio” for “IFN-gamma/IL-6 ratio”. Type of series: cell-based. A digest of the protocol:
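Splenocytes prepared and cultured as for the cytokine assay (1×10^5/well, RPMI 1640 with 10% FBS, 48 h, 37 °C). IFN-γ and IL-4 determined by ELISA at 0.01 µM glycolipid and expressed as the relative proportion (IFN-γ/IL-4 ratio).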

In series [5] the test system is Mus musculus. Kind of series: Immunostimulatory activity in C57BL/6 mouse assessed as induction of Th1 cytokine-biased response by measuring AUC ratio of IFN-gamma/IL-4 cytokine release at 100 ug/kg, ip measured after 24 hrs by ELISA. Type of series: functional. A digest of the protocol: (§3)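 Female C57BL/6 mice given glycolipid ip at 100 µg/kg (DMSO stock diluted in PBS). Serum IFN-γ and IL-4 measured by ELISA at several time points up to 24 h, 3 mice per group tested individually. Th1 bias expressed as IFN-γ/IL-4 ratio and as area-under-curve ratio of IFN-γ/IL-4 release.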

Series [6] has as its target T1, Antigen-presenting glycoprotein CD1d (Mus musculus). Kind of series: Binding affinity to CD1d in C57BL/6 mouse splenocytes assessed as iNKT cell stimulating activity by measuring induction of Th1-cytokine, IFN-gamma production incubated for 48 hrs by ELISA. It is filed as cell-based. An outline of the steps:
as §2

For series [7] the target is unchanged. Kind of series: Binding affinity to CD1d in C57BL/6 mouse splenocytes assessed as iNKT cell stimulating activity by measuring maximal induction of Th2-cytokine, IL-4 production at 1 uM incubated for 48 hrs by ELISA. Type of series: cell-based. A digest of the protocol: as §2
In series [8] the test system is Splenocyte. The series can be described thus: Induction of cell proliferation in C57BL/6 mouse splenocytes incubated for 48 hrs by MTT assay. It is filed as functional, cell-based. An outline of the steps: (§4)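 Female C57BL/6 splenocytes, strained and RBC-lysed, plated at 1×10^5/well in RPMI 1640 with 10% FBS and 1% penicillin-streptomycin, treated 48 h at 37 °C at 1, 0.1 and 0.01 µM. MTT (5 mg/mL) added for 4 h, formazan dissolved in DMSO, OD read at 570 nm. Viability given as % of medium-only control cells.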
Background: Tetrazolium dyes change colour on reduction, which living cells bring about.

Series [9] concerns Splenocyte. Kind of series: Induction of cell proliferation in C57BL/6 mouse splenocytes at 1 uM incubated for 48 hrs by MTT assay. It is filed as functional, cell-based. A digest of the protocol: as §4
The test system of series [10] is Mus musculus. Kind of series: Immunostimulatory activity in C57BL/6 mouse assessed as induction of Th1 cytokine-biased response by measuring IFN-gamma/IL-4 ratio at 100 ug/kg, ip measured after 24 hrs by ELISA.
The target in series [11] is T1, Antigen-presenting glycoprotein CD1d (Mus musculus). Kind of series: Binding affinity to CD1d in C57BL/6 mouse splenocytes assessed as iNKT cell stimulating activity by measuring maximal induction of Th1-cytokine, IFN-gamma production at 1 uM incubated for 48 hrs by ELISA. It is filed as cell-based. An outline of the steps:
as §2

Series [12] has as its system Splenocyte. Kind of series: Cytotoxicity against C57BL/6 mouse splenocytes assessed as reduction in cell viability at 0.01 to 1 uM incubated for 48 hrs by MTT assay. It is filed as cell-based. A digest of the protocol: as §4
Series [13] deals with Mus musculus. The series can be described thus: Immunostimulatory activity in C57BL/6 mouse assessed as increase in IL-4 level in serum at 100 ug/kg, ip measured after 3 hrs by ELISA. It is filed as functional, organism-based. A digest of the protocol: as §1
For series [14], the system named is Mus musculus. The series can be described thus: Immunostimulatory activity in C57BL/6 mouse assessed as increase in IFN-gamma level in serum at 100 ug/kg, ip measured after 6 to 24 hrs by ELISA. Type of series: functional, organism-based. An outline of the steps: as §1
Series [15] deals with Mus musculus. The series can be described thus: Immunostimulatory activity in C57BL/6 mouse assessed as induction of Th1 cytokine-biased response by measuring IFN-gamma/IL-6 ratio at 100 ug/kg, ip measured after 24 hrs by ELISA. It is filed as functional. To be noted: in the assay text read “IFN-gamma/IL-4 ratio” for “IFN-gamma/IL-6 ratio”. A digest of the protocol:
as §3

Active and inactive are the calls of the source. The calls are words filed in the database; no cut-off is given here.

Turning to `CCCCCCCCCCCCCCCCCCCCCCCCCC(=O)N[C@@H](CO[C@H]1O[C@H](Cn2cc(C(=O)N[C@@H](CCCCN)C(=O)OC)nn2)[C@H](O)[C@H](O)[C@H]1O)[C@H](O)[C@H](O)CCCCCCCCCCCCCC`, the Activity in the series with Mus musculus [1] was 3886 pg/mL; in [2] it was “Dose-dependent effect”; in series [6], “Dose-dependent effect”; in the series with Splenocyte [8] it was “Dose-dependent effect”; in the series with Splenocyte [12] it was “Non-Toxic”. Moreover, the result (in the series with Mus musculus [3]; in series [7]; in the series with Splenocyte [9]; in [11]) was Active. The Ratio in series [4] came out at 4.9; with Mus musculus [5] it was 23.6; in the series with Mus musculus [10] it was 5.6.
`CCCCCCCCCCCCCCCCCCCCCCCCCC(=O)N[C@@H](CO[C@H]1O[C@H](Cn2cc(C(=O)NCC(=O)OC)nn2)[C@H](O)[C@H](O)[C@H]1O)[C@H](O)[C@H](O)CCCCCCCCCCCCCC`: the outcome (with Mus musculus [1]; with Mus musculus [13]; in [7]; with Mus musculus [14]; with Splenocyte [9]; in [11]) was Active. In addition, the Activity entry is “Dose-dependent effect” in series [2], “Dose-dependent effect” in [6], “Dose-dependent effect” in the series on Splenocyte [8] and “Non-Toxic” in the series with Splenocyte [12]. For the same molecule, the Ratio in series [4] stood at 2.1.
On to `CCCCCCCCCCCCCCCCCCCCCCCCCC(=O)N[C@@H](CO[C@H]1O[C@H](Cn2cc(C(=O)N[C@@H](Cc3ccccc3)C(=O)OC)nn2)[C@H](O)[C@H](O)[C@H]1O)[C@H](O)[C@H](O)CCCCCCCCCCCCCC`, for which the result (in the series with Mus musculus [1]; in the series on Mus musculus [13]; in [7]; in the series with Mus musculus [14]; in the series with Splenocyte [9]; in [11]) was Active. The Activity entry is “Dose-dependent effect” in [2], “Dose-dependent effect” in series [6], “Dose-dependent effect” with Splenocyte [8] and “Non-Toxic” in the series with Splenocyte [12]. In addition, the Ratio in series [4] stood at 3.3.
In the case of `CCCCCCCCCCCCCCCCCCCCCCCCCC(=O)N[C@@H](CO[C@H]1O[C@H](CO)[C@H](O)[C@H](O)[C@H]1O)[C@H](O)[C@H](O)CCCCCCCCCCCCCC` [RGI-7000], the Activity in the series on Mus musculus [1] is 2925 pg/mL; in [2] it was “Dose-dependent effect”; in series [6] it was “Dose-dependent effect”. Further, the outcome (in the series on Mus musculus [13]; in [7]; in the series on Mus musculus [14]; in series [11]) was Active. For the same molecule, the Ratio is 13.2 with Mus musculus [5] and 2.5 in the series with Mus musculus [15].
For the molecule `CCCCCCCCCCCCCCCCCCCCCCCCCC(=O)N[C@@H](CO[C@H]1O[C@H](Cn2cc(C(=O)N[C@@H](CO)C(=O)OC)nn2)[C@H](O)[C@H](O)[C@H]1O)[C@H](O)[C@H](O)CCCCCCCCCCCCCC`, the Activity was 4755 pg/mL with Mus musculus [1]; “Dose-dependent effect” in series [2]; “Dose-dependent effect” in series [6]; “Dose-dependent effect” in the series on Splenocyte [8]; “Non-Toxic” in the series with Splenocyte [12]. Besides, the Ratio in series [4] turned out to be 1.7; in the series on Mus musculus [15] it was 1.8. Moreover, the outcome (in the series with Mus musculus [13]; in series [7]; with Mus musculus [14]; in the series with Splenocyte [9]; in series [11]) was Active.
